Screens deposited in PubChem by Broad Institute.
Hits are enriched below; roughly 2% of the tested compounds scored in any of these assays.
FN deposition inh = fibronectin deposition inhibition; AH1F fibroblasts, Alexa488-fibronectin deposition fluorescence, overnight; inhibition, % at 12.6 µM; 350,000 compounds, 0.086% hits; AID 743247;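 active means mean inhibition across replicates of 30% or more, regardless of how many single replicates reach that level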
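Material: AH1F fibroblasts assembling fluorescent fibronectin matrix; amount: 10000 AH1F cells/well; medium: DMEM, 2% serum; reagent: Alexa488-fibronectin, 24 nM final in well; dosing: single compound dose, delivered by pin transfer; incubation: 1 h adhesion, overnight exposure; detection: fluorescence after three HBSS washes, excitation 485 nm, emission 525 nm; measure: fibronectin deposition inhibition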
Casp6 inh = caspase-6 (human) enzyme inhibition | P55212 | purified caspase-6, Z-VEID-R110 cleavage fluorescence | inhibition, % at 12.5 µM | 350,000 compounds, 0.53% hits | AID 686996;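 active means mean inhibition across replicates at least about 35%, with every replicate also reaching that limit, limit read from the data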
Target sequence (P55212 24-179 limits assumed): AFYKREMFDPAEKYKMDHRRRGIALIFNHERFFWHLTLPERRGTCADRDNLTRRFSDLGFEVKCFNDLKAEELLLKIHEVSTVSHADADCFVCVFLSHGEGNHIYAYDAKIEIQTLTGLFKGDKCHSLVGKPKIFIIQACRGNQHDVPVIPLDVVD
Target sequence (P55212 194-293 limits assumed): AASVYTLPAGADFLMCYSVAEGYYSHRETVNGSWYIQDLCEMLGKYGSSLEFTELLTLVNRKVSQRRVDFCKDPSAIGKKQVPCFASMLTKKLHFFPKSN
CaV13 FRET inh = Disruptors of the CACNA1D IQ motif to Ca2+-dependent inactivation inhibitor domain association, primary screening, Förster resonance energy transfer in intact living …; HEK cells, CFP/YFP FRET ICDI-IQ, plate reader, 10 min; percent FRET-ratio fall versus neutral wells; 340,000 compounds, 0.098% hits; AID 743397; inhibition, % at 12.3 µM;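 active means mean replicate inhibition of at least 30% and at least 1% of replicates passing that level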
DENV2 CPE rescue = DENV2-induced cell death inhibition. DENV2-infected cells, cytopathic effect rescue, plate reader. CPE inhibition, % at 9.99 µM. 350,000 compounds, 1.7% hits. AID 651640; in the data active means CPE inhibition above about 20%, passing the limit was not always enough; tested in BHK-21 cells
Xi reactivation = activators of X-chromosome reactivation in mouse fibroblasts; AID 743238; 360,000 compounds, 0.055% hits; activation, % at 7.58 µM; XiGFP mouse fibroblasts, % GFP-positive cells imaging, 3 d; cells co-treated with 5-aza-dC sensitizer; scaled so ellipticine positive control = 100%;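 active means mean normalized replicate activation at least 10% and every replicate at or above 10%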
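material = 68-5-11 XiGFP fibroblast line | medium = DMEM plus 5-aza-dC sensitizer | schedule = 3 days compound exposure | benchmarks = positive control ellipticine, 6 µM final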
Each line names hits and unclear results; the compound was inactive in the other large screens; ! = not active in a repeat.

COCC(=O)N1CCCCN2[C@@H](CO)[C@@H](c3ccc(-c4ccc(F)cc4)cc3)[C@@H]2C1	DENV2 CPE rescue 27.7 (no result: FN deposition inh, CaV13 FRET inh)
CC1CCCN(CC(O)COC(c2ccccc2)c2ccccc2)C1 (stereo not drawn)	Casp6 inh 38.1
Cc1ccc(C(=O)N/C(=C/c2ccc(-c3ccc([N+](=O)[O-])cc3)o2)C(=O)NCCCN(C)C)cc1	Xi reactivation 61.8
CC(=O)NC[C@H]1[C@@H](c2ccc(-c3cccnc3)cc2)[C@H](CO)N1C(=O)C1CC1	DENV2 CPE rescue 28 (no result: FN deposition inh, CaV13 FRET inh)
C[C@@H]1CCCCO[C@@H](CN(C)CC2CCCCC2)[C@@H](C)CN([C@@H](C)CO)C(=O)c2cc(NC(=O)Nc3ccccc3)ccc2O1	none (no result: CaV13 FRET inh)
Cc1cc(C(=O)Nc2cccc3c2O[C@H](CN(C)C(=O)NC2CCCCC2)[C@@H](C)CN([C@H](C)CO)C3=O)n(C)n1	DENV2 CPE rescue 37.3 (no result: FN deposition inh, CaV13 FRET inh)
CCN1[C@@H]2c3ccc(/C=C/c4ccccc4)c(=O)n3C[C@H]1[C@H](CO)[C@H]2C(=O)NC1Cc2ccccc2C1	none (no result: FN deposition inh, CaV13 FRET inh)
C[C@@H]1CN([C@@H](C)CO)C(=O)c2cc(C#CC3(O)CCCC3)cnc2O[C@H]1CN(C)C(=O)C1CCOCC1	none (no result: FN deposition inh, CaV13 FRET inh)
C[C@@H]1CN([C@@H](C)CO)C(=O)Cc2cc(NC(=O)CCCCCC(=O)Nc3ccccc3N)ccc2O[C@@H]1CN(C)S(C)(=O)=O	none (no result: FN deposition inh, CaV13 FRET inh)
O=S(=O)(c1cccc(F)c1)N1CC[C@H]2[C@H](CO)Nc3ccc(-c4cccc(F)c4)cc3[C@H]21	FN deposition inh 36 (no result: Casp6 inh, CaV13 FRET inh)
O=S(=O)(NC[C@@H]1N[C@H](CO)[C@@H]1c1ccc(C2=CCCC2)cc1)c1ccccc1	none (no result: CaV13 FRET inh)
CCCc1nnc(SCC(=O)Nc2ccc3c(c2)OCCO3)n1CCOC	none
CCCC(=O)Nc1cc(OC)c(NC(=S)Nc2cccc(C)c2)cc1OC	DENV2 CPE rescue 92
C[C@H](CO)N1C[C@H](C)[C@@H](CN(C)C(=O)Nc2ccc(C(F)(F)F)cc2)OCCCC[C@H](C)Oc2ccc(NC(=O)C3CCCCC3)cc2C1=O	DENV2 CPE rescue 86.9 (no result: FN deposition inh, CaV13 FRET inh)
c1cncc(-c2ccc3[nH]ccc3c2)c1	none
Cc1cc(Cl)cc2c(N=Nc3ccccc3C(=O)O)c(O)[nH]c12	none
O=C(Nc1ccn(CC(=O)N2CCN(c3ccccn3)CC2)c(=O)n1)OCc1ccccc1	DENV2 CPE rescue 118.8
O=C(/C=C/c1ccco1)N(c1ccccn1)c1ccccn1	Casp6 inh 54
C[C@@H]1CN([C@H](C)CO)C(=O)c2cc(-c3ccncc3)cnc2O[C@@H]1CN(C)C(=O)C1CCC1	none (no result: FN deposition inh, Casp6 inh, CaV13 FRET inh, DENV2 CPE rescue)
CS(=O)(=O)N1CCc2cc(C(=O)N3CCN(c4ccccc4)CC3)ccc21	DENV2 CPE rescue 23.1
C[C@@H]1CN([C@H](C)CO)C(=O)c2cc(/C=C/c3ccccc3)cnc2O[C@H]1CN(C)C(=O)C1CC1	none (no result: Casp6 inh, CaV13 FRET inh, DENV2 CPE rescue)
CC(C)NC(=O)Nc1ccc2c(c1)CC(=O)N([C@H](C)CO)C[C@H](C)[C@@H](CN(C)Cc1ccc(C(=O)Nc3ccccc3N)cc1)O2	none (no result: FN deposition inh, CaV13 FRET inh)
C[C@H](CO)N1C[C@H](C)[C@H](CN(C)C(=O)Nc2ccc3c(c2)OCO3)OCCCC[C@H](C)Oc2ccc(NC(=O)Nc3cccc4ccccc34)cc2C1=O	none (no result: CaV13 FRET inh)
CC(C)NC(=O)Nc1ccc2c(c1)CC(=O)N([C@H](C)CO)C[C@H](C)[C@@H](CN(C)Cc1ccccc1)O2	none (no result: FN deposition inh, CaV13 FRET inh)
COC(=O)C1=C(C)N(Cc2ccc(Br)cc2)C(=S)NC1c1cccc(Br)c1 (stereo not drawn)	DENV2 CPE rescue 42 (no result: CaV13 FRET inh)
CCN1CCN(CC(=O)Nc2nc3ccc(C)cc3s2)CC1	DENV2 CPE rescue 25
O=C1CCN(Cc2ccc(Br)cc2)CCN1[C@H](CO)c1ccccc1	none
CC(C)NC(=O)Nc1ccc2c(c1)CC(=O)N([C@@H](C)CO)C[C@@H](C)[C@H](CN(C)Cc1ccc(-c3ccccc3)cc1)O2	DENV2 CPE rescue 30 (no result: FN deposition inh, CaV13 FRET inh)
O=C(c1ccc(CNc2c(N3CCCC3)c(=O)c2=O)cc1)N1CCN(C2CCCCC2)CC1	DENV2 CPE rescue 78.5
COc1ccc2c3c(n(C)c2c1)[C@@H](CO)N(C(=O)Nc1ccccc1F)CC31CN(C)C1	none (no result: FN deposition inh, Casp6 inh, CaV13 FRET inh, DENV2 CPE rescue)
O=[N+]([O-])c1c(NCCCO)cc(N2CCCCCC2)c2nonc12	DENV2 CPE rescue 37.4
O=C1COCCOCCOCCOCC(=O)NCCN1	DENV2 CPE rescue 26.3
O=C(c1ccc2c(c1)OCO2)N1CCC(Cc2ccccc2)CC1	DENV2 CPE rescue 25
CN(Cc1ccco1)c1ncnc2ccc(-c3ccoc3)cc12	Casp6 inh 39.5 (no result: DENV2 CPE rescue)
CCC(=O)N1CC(=O)N2[C@H](C1)[C@H](c1ccc(C3=CCCCC3)cc1)[C@@H]2CO	none (no result: FN deposition inh, Casp6 inh, CaV13 FRET inh, DENV2 CPE rescue)
CCOc1ccc(Nc2ccc(N)c(S(=O)(=O)O)c2)cc1	Casp6 inh 92
N#CC(=Nc1cccc(F)c1)C1=C(O)c2ccccc2C1=O	DENV2 CPE rescue 32
C/C=C/c1ccc2c(c1)O[C@H](CN(C)S(=O)(=O)c1ccc(C)cc1)[C@H](C)CN([C@H](C)CO)S2(=O)=O	DENV2 CPE rescue 20.0 (no result: FN deposition inh, CaV13 FRET inh)
COCCn1c(SCC(=O)Nc2ccc3c(c2)OCCO3)nnc1C(C)C	DENV2 CPE rescue 21.7
CN(CC(=O)Nc1cccc2ccccc12)C(=O)c1ccc(NC(=O)CC#N)cc1	none
Cc1ccc(Nc2nc(NCCO)nc(N3CCCC3)n2)cc1	DENV2 CPE rescue 59.8
COC(=O)C[C@@H]1C=C[C@H](NS(=O)(=O)c2ccc(OC)cc2)[C@H](CO)O1	none (no result: CaV13 FRET inh)
Cc1oc2c(c1C(=O)O)C(=O)c1ccccc1C2=O	Casp6 inh 58.5
COc1cccc(NC(=O)Nc2ccc3c(c2)C(=O)N(C)C[C@H](OC)[C@@H](C)CN(CC2CC2)[C@H](C)CO3)c1	none (no result: CaV13 FRET inh)
C[C@@H]1CN([C@@H](C)CO)C(=O)c2cc(C#CC3CCCC3)cnc2O[C@H]1CN(C)C(=O)C1CC1	DENV2 CPE rescue 28 (no result: CaV13 FRET inh)
COc1cccc(NC(=O)N2C[C@@H](O)COC[C@@H]3O[C@H](CC(=O)NCc4ccccc4F)CC[C@H]32)c1	none (no result: CaV13 FRET inh)
COc1ccc(C(CC(=O)N2CCCC2)c2c(OC)cc(OC)c3c(-c4ccccc4)cc(=O)oc23)cc1 (stereo not drawn)	none (no result: Casp6 inh)
O=C(Nc1ccccc1)N1CCCCN2[C@H](CO)[C@H](c3ccc(C#CC4CC4)cc3)[C@H]2C1	DENV2 CPE rescue 34 (no result: FN deposition inh, CaV13 FRET inh)
COc1cccc(S(=O)(=O)N(C)C[C@H]2Oc3ncc(-c4cccc(C(=O)N(C)C)c4)cc3C(=O)N([C@@H](C)CO)C[C@@H]2C)c1	none (no result: CaV13 FRET inh)
COc1ccc(S(=O)(=O)N(C)C[C@H]2Oc3c(NS(=O)(=O)c4cccs4)cccc3C(=O)N([C@@H](C)CO)C[C@H]2C)cc1	none (no result: FN deposition inh, CaV13 FRET inh)
COc1ccc(CN(CCC(c2ccccc2)C2CCOC(C)(C)C2)C(C)=O)cc1 (stereo not drawn)	DENV2 CPE rescue 102.1
O=C(C[C@@H]1CC[C@@H]2[C@H](COC[C@@H](O)CN2S(=O)(=O)c2cccc(Cl)c2)O1)N1CCCCC1	none (no result: CaV13 FRET inh)
